A1 inh: inhibitors of the anti-apoptotic protein A1, read as caspase activation; MEF A1-2A-BIM cells, Caspase-Glo 3/7 luminescence, 3 h; percent of clofoctol response, vehicle zero; 330,000 compounds, 0.066% hits; caspase activation, % (concentration not given with the values);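 active means over half of replicate activation scores above 10%, or exactly half above 10 with the replicate mean above 10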
HNF4A DNA FP: change in binding of human HNF4 alpha to DNA. AID 1224865. activity change, % at 10 µM. 360,000 compounds, 0.3% hits. HNF4a-FITC DNA binding, fluorescence polarization, 1 h; in the data active means activity change above about 30%, passing the limit was not always enough
Target sequence (P41235 whole entry, looked up): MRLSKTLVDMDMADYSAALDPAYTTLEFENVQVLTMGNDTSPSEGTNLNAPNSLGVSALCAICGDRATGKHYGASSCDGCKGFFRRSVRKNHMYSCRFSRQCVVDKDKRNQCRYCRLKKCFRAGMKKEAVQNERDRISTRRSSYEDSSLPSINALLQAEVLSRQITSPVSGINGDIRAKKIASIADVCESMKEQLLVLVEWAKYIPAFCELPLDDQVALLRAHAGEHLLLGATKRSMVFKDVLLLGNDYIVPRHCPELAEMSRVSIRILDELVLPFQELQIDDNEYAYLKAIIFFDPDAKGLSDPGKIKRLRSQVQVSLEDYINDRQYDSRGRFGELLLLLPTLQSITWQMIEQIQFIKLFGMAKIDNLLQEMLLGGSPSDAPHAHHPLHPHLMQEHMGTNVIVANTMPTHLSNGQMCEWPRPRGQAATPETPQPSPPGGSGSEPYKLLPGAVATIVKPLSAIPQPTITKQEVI
LANA-H2A inh: blocks KSHV LANA binding to histone H2A/H2B; inhibition, % (no concentration beside the values); AID 2629; 320,000 compounds, 0.6% hits; Q9QR71; cell-free LANA-H2A/H2B peptide, fluorescence polarization; in the data active means inhibition mostly above about 10%, no sharp cut-off; inactive means mostly below about 6.7%
CSN deneddyl inh: CSN deneddylation inhibition | Purified CSN, SCF-Nedd8-OG deneddylation, fluorescence polarization | 360,000 compounds, 0.38% hits | inhibition, % at 12.5 µM;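 active means pattern-corrected inhibition above about 35%, with an unprinted fluorescence ratio check between 0.5 and 1.5, limit read from the data, passing the limit was not always enough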
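Test system: purified human Csn5 enzyme expressed in HEK293T cells. Amount: 0.24 nM enzyme. Reagent: SCFSkp2-Nedd8OG substrate at 10 nM final. Schedule: 90 min incubation of compound, enzyme and substrate at room temperature. Detection: fluorescence polarization. Read-out: % inhibition of substrate cleavage by Csn5.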
EBNA-1 inh: blocks EBNA-1 binding to DNA; EBNA-1 DNA binding, fluorescence polarization; inhibition, % at 14.8 µM; 300,000 compounds, 0.34% hits; in the data active means inhibition above about 28%
ZTA counter: ZTA (EBV) inhibition in EBNA-1 counter-screen | P03206 | AID 2234 | inhibition, % at 11 µM | 320,000 compounds, 0.15% hits | ZTA-DNA binding, fluorescence polarization; in the data active means inhibition above about 33%
Each line names hits and unclear results; the compound was inactive in the other large screens. A selection: hits, their analogues and other compounds. The true share with any hit is near 1.5%.

CCC(=O)N1CCc2cc(S(=O)(=O)N3CCc4ccccc4C3)ccc21	CSN deneddyl inh 78
O=C(O)CCn1cc(/C=C2\NC(=S)N(c3ccccc3)C2=O)c(-c2ccc(Br)cc2)n1	none
COc1ccc(N=Nc2nc3cc(Br)c(Br)cc3n2C)c(OC)c1	LANA-H2A inh 102
COC(=O)c1ccc(OC(=O)C23CCC(C)(C(=O)O2)C3(C)C)cc1 (stereo not drawn)	none
COCCCC1CCN(C(=O)c2cc(COc3ccc(C)nc3)on2)CC1	none
Cc1cc(NC(=O)CSc2nc(CCC3CCCC3)nc3ccccc23)no1	none
CCOC(=O)c1c(CSCc2ccccc2)oc2ccc(O)c(CN(C)C)c12	none
N#C/C(=C/c1ccc(N2CCOCC2)o1)c1ccc(Cl)cc1	LANA-H2A inh 10.2
CCOc1ccc(/C=C2/SC(=S)N(C(C(=O)O)c3ccccc3)C2=O)cc1OCC (stereo not drawn)	none (no result: A1 inh, LANA-H2A inh, EBNA-1 inh, ZTA counter)
COc1cc(NC(=O)CSc2nnc(-c3ccncc3)o2)cc(OC)c1OC	none
O=C(N/N=C/c1ccncc1)c1cccc(NC(=O)c2ccc(Cl)cc2)c1	CSN deneddyl inh 77.8
COc1ccc(OC)c(NC(=O)Cn2cccc2)c1	LANA-H2A inh 17
COc1cccc(C(C)NC(=O)Nc2ccccc2Cl)c1 (stereo not drawn)	LANA-H2A inh 15
Cc1ccc(S(=O)(=O)N2CCC(=O)N(C(COCc3cccc(C(F)(F)F)c3)C(C)C)CC2)cc1 (stereo not drawn)	none
Cc1ccc(CCN2CC(C(=O)N3CCN(c4ccc(F)cc4)CC3)CC2=O)cc1 (stereo not drawn)	LANA-H2A inh 22
C=CCN=C1N[C@@H](c2cccc(C(F)(F)F)c2)C(C(=O)OC)=C(C)N1CC	none
O=C(Nc1ccc(Cl)cc1)c1cc2c(cc1O)[nH]c1ccccc12	none
Cc1cc(NC(=O)CN2CCCC2c2nc3ccccc3s2)no1 (stereo not drawn)	LANA-H2A inh 15.5
Cc1ccccc1Nc1c(-c2ccccn2)nc2ccccn12	none
O=C1NC(=Nc2ccccc2)S/C1=C/c1cccs1	HNF4A DNA FP 64
COc1ccc2[nH]cc(CCNS(=O)(=O)c3ccccc3)c2c1	CSN deneddyl inh 60
c1coc(-c2nc(-c3ccco3)c(-c3ccco3)nc2-c2ccco2)c1	EBNA-1 inh 38, ZTA counter 76
CC1(C(=O)NCCCN2CCCC2=O)CCN1CCc1ccccc1 (stereo not drawn)	none (no result: A1 inh, LANA-H2A inh, EBNA-1 inh, ZTA counter)
COc1ccccc1Cc1c(-c2ccco2)nc2ccc(Cl)cn12	CSN deneddyl inh 36.1 (no result: A1 inh, LANA-H2A inh, EBNA-1 inh, ZTA counter)
CCC(C(=O)OC)n1cnc2scc(-c3ccc(C)c(C)c3)c2c1=O (stereo not drawn)	none
O=C(N1CCOCC1)C12OC3CC(CC(C3)O1)O2	none (no result: A1 inh, LANA-H2A inh, EBNA-1 inh, ZTA counter)
CCc1ccc(C(O)c2ncc(-c3ccc(C)cc3)[nH]2)cc1 (stereo not drawn)	none (no result: A1 inh, LANA-H2A inh, EBNA-1 inh, ZTA counter)
C=CCNc1nc(NCc2ccc(N(C)C)cc2)c2sc(-c3ccccc3)cc2n1	CSN deneddyl inh 48.8 (no result: A1 inh, LANA-H2A inh, EBNA-1 inh, ZTA counter)
O=C(N/C(=C\c1ccco1)C(=O)N1CCCC1CO)c1ccccc1 (stereo not drawn)	LANA-H2A inh 21
O=C1NC(=S)SC1=Cc1ccccn1	HNF4A DNA FP 64 (no result: A1 inh, LANA-H2A inh, EBNA-1 inh, ZTA counter)
CC(Sc1nc2ccccc2[nH]1)C(=O)Nc1ccccc1F (stereo not drawn)	LANA-H2A inh 13.1
CCC(C)Sc1ccc(-c2nc3ccc(C)cn3c2NCc2ccccc2)cc1OC (stereo not drawn)	none
CCc1ccc(Nc2c([N+](=O)[O-])c(=O)oc3ccccc23)cc1	none
CCCOC(=O)N[C@@H]1C(=O)N2C(C(=O)OCCC)=C(C)CS[C@H]12	none
CC(C(=O)O)N1C(=O)/C(=C/c2cccn2C)SC1=S (stereo not drawn)	HNF4A DNA FP 84.7, CSN deneddyl inh 47.6
COc1ccc(NC(=O)CSc2cn[nH]n2)c(OC)c1	LANA-H2A inh 34
N#CCC(=O)Nc1ccc(C(=O)OCC(=O)N2CCN(C(=O)c3ccco3)CC2)cc1	none (no result: EBNA-1 inh, ZTA counter)
CCOC(=O)c1c(NC(=O)COC(=O)Cn2c(C)nc3ccccc32)sc2c1CCCC2	CSN deneddyl inh 43
